Experimental data: ChEMBL document CHEMBL3763086, “Salicylanilide N-monosubstituted carbamates: Synthesis and in vitro antimicrobial activity” (2016)
In brackets after ≈: the same amount, converted by molar mass.

Assays:
Assay type in all cases: functional
[1] = tested on: Staphylococcus epidermidis; test: Antibacterial activity against Staphylococcus epidermidis H 6966/08 after 48 hrs by microbroth dilution method; conditions: H 6966/08, 48 h
Procedure, shortened: (§1)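 Microbroth dilution modified per M07-A07 in Mueller-Hinton broth, pH 7.4 (±0.2). Inoculum in sterile water adjusted to 0.5 McFarland. MIC taken as growth reduction of at least 90% (IC90) versus control, read visually and at 540 nm after 24 and 48 h incubation in the dark.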

[2] = tested on: Trichosporon asahii; test: Antifungal activity against Trichosporon asahii 1188 after 48 hrs by microbroth dilution method; conditions: Trichosporon asahii, 1188, 48 h
[3] = tested on: Candida tropicalis; test: Antifungal activity against Candida tropicalis 156 after 48 hrs by microbroth dilution method; conditions: Candida tropicalis, 156, 48 h
[4] = tested on: Klebsiella pneumoniae; test: Antibacterial activity against Klebsiella pneumoniae D 11750/08 after 48 hrs by microbroth dilution method; conditions: D 11750/08, 48 h; procedure, shortened: as §1
[5] = tested on: Staphylococcus aureus; test: Antibacterial activity against methicillin-resistant Staphylococcus aureus H 5996/08 after 24 hrs by microbroth dilution method; conditions: H 5996/08, 24 h
Procedure, shortened: (§2)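 Microdilution broth method modified after M07-A07 in Mueller-Hinton broth adjusted to pH 7.4 (±0.2). Inoculum prepared in sterile water to 0.5 McFarland (1.5 × 10^8 CFU/mL). MIC taken as growth reduction versus control (IC95 per table header), read visually and spectrophotometrically at 540 nm after 24 and 48 h incubation in the dark.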

[6] = tested on: Staphylococcus epidermidis; test: Antibacterial activity against Staphylococcus epidermidis H 6966/08 after 24 hrs by microbroth dilution method; conditions: H 6966/08, 24 h; procedure, shortened: as §1
[7] = tested on: Klebsiella pneumoniae; test: Antibacterial activity against ESBL-positive Klebsiella pneumoniae J 14368/08 after 48 hrs by microbroth dilution method; conditions: J 14368/08, 48 h; procedure, shortened: as §1
[8] = tested on: Pichia kudriavzevii; test: Antifungal activity against Candida krusei E28 after 24 hrs by microbroth dilution method; conditions: E28, 24 h
[9] = tested on: Enterococcus sp.; test: Antibacterial activity against Enterococcus sp. J 14365/08 after 48 hrs by microbroth dilution method; conditions: J 14365/08, 48 h; procedure, shortened: as §1
[10] = tested on: Lichtheimia corymbifera; test: Antifungal activity against Absidia corymbifera 272 after 48 hrs by microbroth dilution method; conditions: Lichtheimia corymbifera, 272, 48 h
[11] = tested on: Candida albicans; test: Antifungal activity against Candida albicans ATCC 44859 after 48 hrs by microbroth dilution method; conditions: ATCC 44859, 48 h
[12] = tested on: Escherichia coli; test: Antibacterial activity against Escherichia coli CCM 4517 after 48 hrs by microbroth dilution method; conditions: CCM 4517, 48 h; procedure, shortened: as §1
[13] = tested on: Candida tropicalis; test: Antifungal activity against Candida tropicalis 156 after 24 hrs by microbroth dilution method; conditions: Candida tropicalis, 156, 24 h
[14] = tested on: Trichosporon asahii; test: Antifungal activity against Trichosporon asahii 1188 after 24 hrs by microbroth dilution method; conditions: Trichosporon asahii, 1188, 24 h
[15] = tested on: Nakaseomyces glabratus; test: Antifungal activity against Candida glabrata 20/I after 24 hrs by microbroth dilution method
[16] = tested on: Candida albicans; test: Antifungal activity against Candida albicans ATCC 44859 after 24 hrs by microbroth dilution method; conditions: ATCC 44859, 24 h
[17] = tested on: Trichophyton mentagrophytes; test: Antifungal activity against Trichophyton mentagrophytes 445 after 72 hrs by microbroth dilution method; conditions: Trichophyton mentagrophytes, 445, 72 h
[18] = tested on: Klebsiella pneumoniae; test: Antibacterial activity against Klebsiella pneumoniae D 11750/08 after 24 hrs by microbroth dilution method; conditions: D 11750/08, 24 h; procedure, shortened: as §1
[19] = tested on: Nakaseomyces glabratus; test: Antifungal activity against Candida glabrata 20/I after 48 hrs by microbroth dilution method
[20] = tested on: Lichtheimia corymbifera; test: Antifungal activity against Absidia corymbifera 272 after 24 hrs by microbroth dilution method; conditions: Lichtheimia corymbifera, 272, 24 h
[21] = tested on: Staphylococcus aureus; test: Antibacterial activity against Staphylococcus aureus CCM 4516/08 after 48 hrs by microbroth dilution method; conditions: CCM 4516/08, 48 h; procedure, shortened: as §2
[22] = tested on: Klebsiella pneumoniae; test: Antibacterial activity against ESBL-positive Klebsiella pneumoniae J 14368/08 after 24 hrs by microbroth dilution method; conditions: J 14368/08, 24 h; procedure, shortened: as §1
[23] = tested on: Pichia kudriavzevii; test: Antifungal activity against Candida krusei E28 after 48 hrs by microbroth dilution method; conditions: E28, 48 h
[24] = tested on: Staphylococcus aureus; test: Antibacterial activity against methicillin-resistant Staphylococcus aureus H 5996/08 after 48 hrs by microbroth dilution method; conditions: H 5996/08, 48 h; procedure, shortened: as §2
[25] = tested on: Trichophyton mentagrophytes; test: Antifungal activity against Trichophyton mentagrophytes 445 after 120 hrs by microbroth dilution method; conditions: Trichophyton mentagrophytes, 445, 120 h
[26] = tested on: Staphylococcus aureus; test: Antibacterial activity against Staphylococcus aureus CCM 4516/08 after 24 hrs by microbroth dilution method; conditions: CCM 4516/08, 24 h; procedure, shortened: as §1
[27] = tested on: Enterococcus sp.; test: Antibacterial activity against Enterococcus sp. J 14365/08 after 24 hrs by microbroth dilution method; conditions: J 14365/08, 24 h; procedure, shortened: as §1
[28] = tested on: Escherichia coli; test: Antibacterial activity against Escherichia coli CCM 4517 after 24 hrs by microbroth dilution method; conditions: CCM 4517, 24 h; procedure, shortened: as §1

| Compound | MIC [1] | MIC [2] | MIC [3] | MIC [4] | MIC [5] | MIC [6] | MIC [7] | MIC [8] | MIC [9] | MIC [10] | MIC [11] | MIC [12] | MIC [13] | MIC [14] | MIC [15] | MIC [16] | MIC [17] | MIC [18] | MIC [19] | MIC [20] | other results |
| --- | --- | --- | --- | --- | --- | --- | --- | --- | --- | --- | --- | --- | --- | --- | --- | --- | --- | --- | --- | --- | --- |
| O=C(Nc1ccccc1)Oc1ccc(Cl)cc1C(=O)Nc1ccc(Cl)cc1 | 31.2 µM (≈ 12.5 µg/mL) | 62.5 µM (≈ 25.1 µg/mL) | > 125 µM | 500 µM (≈ 201 µg/mL) | 31.2 µM (≈ 12.5 µg/mL) | 31.2 µM (≈ 12.5 µg/mL) | 62.5 µM (≈ 25.1 µg/mL) | 62.5 µM (≈ 25.1 µg/mL) | 500 µM (≈ 201 µg/mL) | > 125 µM | > 125 µM | 500 µM (≈ 201 µg/mL) | > 125 µM | 62.5 µM (≈ 25.1 µg/mL) | > 125 µM | > 125 µM | 1.95 µM (≈ 0.782 µg/mL) | 500 µM (≈ 201 µg/mL) | > 125 µM | > 125 µM | MIC [21]: 31.2 µM (≈ 12.5 µg/mL); MIC [22]: 62.5 µM (≈ 25.1 µg/mL); MIC [23]: 62.5 µM (≈ 25.1 µg/mL); MIC [24]: 31.2 µM (≈ 12.5 µg/mL); MIC [25]: 1.95 µM (≈ 0.782 µg/mL); MIC [26]: 31.2 µM (≈ 12.5 µg/mL); MIC [27]: 500 µM (≈ 201 µg/mL); MIC [28]: 500 µM (≈ 201 µg/mL) |
| O=C(NC12CC3CC(CC(C3)C1)C2)Oc1ccc(Cl)cc1C(=O)Nc1ccc(Cl)cc1 | 3.9 µM (≈ 1.79 µg/mL) | 31.2 µM (≈ 14.4 µg/mL) | 250 µM (≈ 115 µg/mL) | > 250 µM | 3.9 µM (≈ 1.79 µg/mL) | 3.9 µM (≈ 1.79 µg/mL) | 62.5 µM (≈ 28.7 µg/mL) | 125 µM (≈ 57.4 µg/mL) | 250 µM (≈ 115 µg/mL) | > 250 µM | > 250 µM | > 250 µM | 250 µM (≈ 115 µg/mL) | 31.2 µM (≈ 14.4 µg/mL) | > 250 µM | > 250 µM | 3.9 µM (≈ 1.79 µg/mL) | > 250 µM | > 250 µM | > 250 µM | MIC [21]: 15.6 µM (≈ 7.18 µg/mL); MIC [22]: 62.5 µM (≈ 28.7 µg/mL); MIC [23]: 125 µM (≈ 57.4 µg/mL); MIC [24]: 31.2 µM (≈ 14.4 µg/mL); MIC [25]: 3.9 µM (≈ 1.79 µg/mL); MIC [26]: 3.9 µM (≈ 1.79 µg/mL); MIC [27]: 250 µM (≈ 115 µg/mL); MIC [28]: > 250 µM |
| O=C(NCCc1ccccc1)Oc1ccc(Cl)cc1C(=O)Nc1ccc(Cl)cc1 | 15.6 µM (≈ 6.71 µg/mL) | > 500 µM | > 500 µM | 500 µM (≈ 215 µg/mL) | 3.9 µM (≈ 1.67 µg/mL) | 3.9 µM (≈ 1.67 µg/mL) | 31.2 µM (≈ 13.4 µg/mL) | > 500 µM | 500 µM (≈ 215 µg/mL) | > 500 µM | > 500 µM | 500 µM (≈ 215 µg/mL) | > 500 µM | > 500 µM | > 500 µM | > 500 µM | 1.95 µM (≈ 0.837 µg/mL) | 500 µM (≈ 215 µg/mL) | > 500 µM | > 500 µM | MIC [21]: 15.6 µM (≈ 6.71 µg/mL); MIC [22]: 31.2 µM (≈ 13.4 µg/mL); MIC [23]: > 500 µM; MIC [24]: 15.6 µM (≈ 6.71 µg/mL); MIC [25]: 1.95 µM (≈ 0.837 µg/mL); MIC [26]: 3.9 µM (≈ 1.67 µg/mL); MIC [27]: 500 µM (≈ 215 µg/mL); MIC [28]: 125 µM (≈ 53.7 µg/mL) |
| O=C(NCCc1ccccc1)Oc1ccc(Cl)cc1C(=O)Nc1ccc(Br)cc1 | 0.98 µM (≈ 0.464 µg/mL) | 62.5 µM (≈ 29.6 µg/mL) | > 125 µM | > 500 µM | 0.98 µM (≈ 0.464 µg/mL) | ≤ 0.49 µM | > 500 µM | > 125 µM | > 500 µM | 125 µM (≈ 59.2 µg/mL) | > 125 µM | > 500 µM | > 125 µM | 62.5 µM (≈ 29.6 µg/mL) | 125 µM (≈ 59.2 µg/mL) | > 125 µM | 3.9 µM (≈ 1.85 µg/mL) | > 500 µM | 125 µM (≈ 59.2 µg/mL) | 125 µM (≈ 59.2 µg/mL) | MIC [21]: 1.95 µM (≈ 0.924 µg/mL); MIC [22]: > 500 µM; MIC [23]: > 125 µM; MIC [24]: 1.95 µM (≈ 0.924 µg/mL); MIC [25]: 3.9 µM (≈ 1.85 µg/mL); MIC [26]: ≤ 0.49 µM; MIC [27]: > 500 µM; MIC [28]: > 500 µM |
| O=C(NC12CC3CC(CC(C3)C1)C2)Oc1ccc(Cl)cc1C(=O)Nc1ccc(Br)cc1 | 1.95 µM (≈ 0.982 µg/mL) | > 125 µM | > 125 µM | > 250 µM | 1.95 µM (≈ 0.982 µg/mL) | 0.98 µM (≈ 0.494 µg/mL) | 125 µM (≈ 63 µg/mL) | > 125 µM | > 500 µM | > 125 µM | > 125 µM | > 250 µM | > 125 µM | > 125 µM | > 125 µM | > 125 µM | 7.81 µM (≈ 3.93 µg/mL) | > 250 µM | > 125 µM | > 125 µM | MIC [21]: 1.95 µM (≈ 0.982 µg/mL); MIC [22]: 31.2 µM (≈ 15.7 µg/mL); MIC [23]: > 125 µM; MIC [24]: 3.9 µM (≈ 1.96 µg/mL); MIC [25]: 7.81 µM (≈ 3.93 µg/mL); MIC [26]: 0.98 µM (≈ 0.494 µg/mL); MIC [27]: > 500 µM; MIC [28]: > 250 µM |
